# Measured values of several laboratories.
# LRRK2 G2019S: Leucine-rich repeat serine/threonine-protein kinase 2 (LRRK2, Homo sapiens, UniProt Q5S007, G2019S)
# LRRK2: Leucine-rich repeat serine/threonine-protein kinase 2 (LRRK2, Homo sapiens, UniProt Q5S007)
Structure (SMILES),target,assay,conditions,endpoint,result
Cn1cncc1[C@@](O)(COc1ccc(C#N)cc1-c1ccc(OC(F)(F)F)cc1)c1ccc(C#N)cc1,LRRK2 G2019S,"cell-free assay, competition with immobilised ligand",1 µM,remaining binding,91%
COc1ncccc1-c1cnn2ccc(N3CCN(C(=O)OC(C)C)CC3)nc12,LRRK2,"binding, competition with immobilised ligand",1 µM,remaining binding,87%
Cc1nn(C)cc1-c1nc2c(N3CCN(Cc4ccc(Cl)cc4)CC3)c(Cl)cnc2[nH]1,LRRK2 G2019S,"binding, competition with immobilised ligand",1 µM,remaining binding,85%
O=c1[nH]c2ccccc2n1C1CCN(Cc2ccc(-c3[nH]c4cc5ncnc5cc4nc3-c3ccccc3)cc2)CC1,LRRK2,cell-free assay,0.5 µM,remaining signal,103%
C#Cc1n[nH]c2c(-c3cn(C(C)c4ccccn4)c(=O)[nH]c3=O)cc(F)cc12 (stereo not drawn),LRRK2,"enzyme activity, inhibitor",1 µM,inhibition,-0.2%
Cn1cc(-c2cccc(N3CCc4c(sc5c4CC(C)(C)C5)C3=O)c2CO)cc(Nc2ccncn2)c1=O,LRRK2,"enzyme activity, inhibitor",1 µM,inhibition,-1%
CC(C)(C)c1cc(C=C(C#N)C#N)cc(Br)c1O,LRRK2,"enzyme activity, inhibitor",0.5 µM,remaining activity,109%
N#CC1(c2ccccn2)CCN(Cc2cc(C(=O)O)c(=O)n3ccccc23)CC1,LRRK2 G2019S,"cell-free assay, competition with immobilised ligand",1 µM,remaining binding,100%
Nc1ncc(-c2nc(N3CCOCC3)nc(N3CCOCC3)n2)c(C(F)F)n1,LRRK2 G2019S,"binding, competition with immobilised ligand",10 µM,remaining binding,91%
